Experimental data as given in ChEMBL document CHEMBL1932981, “Synthesis of novel 2, 5-dihydrofuran derivatives and evaluation of their anticancer activity” (Eur J Med Chem, 2012).

Key:
Type in all cases: functional, cell-based
HeLa = assay: Cytotoxicity against human HeLa cells after 24 hrs by MTT assay
Summary of the method: (§1)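 Cell lines from the Navy Medical College, seeded at 8000 cells/well in 96-well plates. Compounds dissolved in DMSO (stock 10 g/L) and freshly diluted in medium. Dilutions were added in duplicate 24 h after seeding, with incubation continued at 37 °C. Viability read by MTT. IC50 taken as the concentration giving 50% growth inhibition, determined following NCCLS recommendations.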

SW480 = assay: Cytotoxicity against human SW480 cells after 24 hrs by MTT assay; details: SW480, 24 h; summary of the method: as §1
[1] = Cytotoxicity against human QGY7701 cells after 24 hrs by MTT assay; details: QGY7701, 24 h; summary of the method: as §1
A549 = assay: Cytotoxicity against human A549 cells after 24 hrs by MTT assay; summary of the method: as §1
[2] = Homo sapiens, HeLa, 24 h, read-out: IC50
[3] = Homo sapiens, A549, 24 h, read-out: IC50

Structure (SMILES)	IC50 (HeLa; [2]) [µM]	IC50 (SW480) [µM]	IC50 [1] [µM]	IC50 (A549; [3]) [µM]	IC50 (HeLa; hela)	IC50 (A549; a549)
C=CC1=C(C(=O)NCCC)C(c2ccc(F)cc2)OC1 (stereo unspecified)	> 100	> 100	> 100	> 100		
C=CC1=C(C(=O)NCc2ccc(C)cc2)C(c2ccc(F)cc2)OC1 (stereo unspecified)	> 100	> 100	62.1	> 100		
C=CC1=C(C(=O)N2CCN(c3ccccc3OC)CC2)C(c2ccc(OC)cc2)OC1 (stereo unspecified)	> 100	> 100	23.6	23		
C=CC1=C(C(=O)NCc2ccc(Cl)cc2)C(c2ccc(OC)c(OC)c2)OC1 (stereo unspecified)	> 100	> 100	> 100	> 100		
C=CC1=C(C(=O)NCCCCC)C(c2ccc(OC)cc2)OC1 (stereo unspecified)	> 100	> 100	> 100	36.5		
C=CC1=C(C(=O)NCc2ccc(OC)c(OC)c2)C(c2ccc(OC)cc2)OC1 (stereo unspecified)	> 100	13.5	> 100	> 100		
C=CC1=C(C(=O)NCCCCC)C(c2ccc(Cl)c(Cl)c2)OC1 (stereo unspecified)	> 100	27.5	> 100	> 100		
C=CC1=C(C(=O)NCc2ccc(OC)c(OC)c2)C(c2ccc(F)cc2)OC1 (stereo unspecified)	> 100	> 100	87.3	> 100		
C=CC1=C(C(=O)NCc2ccc(Cl)cc2)C(c2ccc(OC)cc2)OC1 (stereo unspecified)	> 100	> 100	> 100	> 100		
C=CC1=C(C(=O)NCCC)C(c2ccc(OC)cc2)OC1 (stereo unspecified)	14	> 100	> 100	> 100		
C=CC1=C(C(=O)O)C(c2ccc(OC)c(OC)c2)OC1 (stereo unspecified)	18	> 100	> 100	> 100		
C=CC1=C(C(=O)NCc2ccccc2)C(c2ccc(Cl)c(Cl)c2)OC1 (stereo unspecified)	> 100	> 100	> 100	> 100		
C=CC1=C(C(=O)NCCc2cccc(F)c2)C(c2ccc(OC)cc2)OC1 (stereo unspecified)	31.4	> 100	> 100	> 100		
C=CC1=C(C(=O)N2CCN(c3ccc(F)cc3)CC2)C(c2ccc(OC)cc2)OC1 (stereo unspecified)	9.86	> 100	11	8.31		
C=CC1=C(C(=O)Nc2ccccc2)C(c2ccc(F)cc2)OC1 (stereo unspecified)	> 100	> 100	46.7	> 100		
C=CC1=C(C(=O)NCCc2cccc(OC)c2)C(c2ccc(OC)cc2)OC1 (stereo unspecified)	> 100	> 100	> 100	> 100		
C=CC1=C(C(=O)NC(C)(C)C)C(c2ccc(F)cc2)OC1 (stereo unspecified)	> 100	> 100	> 100	> 100		
O=c1[nH]cc(F)c(=O)[nH]1 [FLUOROURACIL]	16.3	15.7	14.3			
C=CC1=C(C(=O)NCC(C)C)C(c2ccc(F)cc2)OC1 (stereo unspecified)	> 100	> 100	> 100	> 100		
COc1cccc2c1C(=O)c1c(O)c3c(c(O)c1C2=O)C[C@@](O)(C(=O)CO)C[C@@H]3O[C@H]1C[C@H](N)[C@H](O)[C@H](C)O1 [DOXORUBICIN]	1.12	65.2	8.65	6.61		

Structure (SMILES)	IC50 (HeLa; [2]) [µM]	IC50 (SW480) [µM]	IC50 [1] [µM]	IC50 (A549; [3]) [µM]	IC50 (HeLa; hela)	IC50 (A549; a549)
C=CC1=C(C(=O)NCCc2cccc(F)c2)C(c2ccc(F)cc2)OC1 (stereo unspecified)	> 100	> 100	59.8	> 100		
C=CC1=C(C(=O)NCCC)C(c2ccc(OC)c(OC)c2)OC1 (stereo unspecified)	> 100	> 100	> 100	> 100		
C=CC1=C(C(=O)NCCc2cccc(OC)c2)C(c2ccc(F)cc2)OC1 (stereo unspecified)		> 100	87.2	> 100	Not Active	
C=CC1=C(C(=O)NC2CCCCC2)C(c2ccc(OC)c(OC)c2)OC1 (stereo unspecified)	5.54	19.1	7.49	> 100		
C=CC1=C(C(=O)Nc2cccc(C)c2)C(c2ccc(OC)cc2)OC1 (stereo unspecified)	> 100	> 100	> 100	> 100		
C=CC1=C(C(=O)Nc2ccccc2)C(c2ccc(Cl)c(Cl)c2)OC1 (stereo unspecified)	> 100	> 100	> 100	> 100		
C=CC1=C(C(=O)NCc2ccccc2)C(c2ccc(OC)cc2)OC1 (stereo unspecified)	> 100	39.5	> 100	> 100		
C=CC1=C(C(=O)Nc2ccc(OCC)cc2)C(c2ccc(OC)cc2)OC1 (stereo unspecified)	> 100	> 100	> 100	17.6		
C=CC1=C(C(=O)NC(C)(C)C)C(c2ccc(OC)cc2)OC1 (stereo unspecified)	> 100	> 100	> 100	> 100		
C=CC1=C(C(=O)O)C(c2ccc(Cl)c(Cl)c2)OC1 (stereo unspecified)	10.3	> 100	> 100	> 100		
C=CC1=C(C(=O)NCCc2ccc(F)cc2)C(c2ccc(OC)cc2)OC1 (stereo unspecified)	> 100	> 100	> 100	> 100		
C=CC1=C(C(=O)N2CCN(c3cccc(C)c3C)CC2)C(c2ccc(OC)cc2)OC1 (stereo unspecified)	> 100	44.1	> 100	10.3		
C=CC1=C(C(=O)NCc2ccc(C)cc2)C(c2ccc(OC)c(OC)c2)OC1 (stereo unspecified)	> 100	> 100	69.1	> 100		
C=CC1=C(C(=O)Nc2cccc(C)c2)C(c2ccc(F)cc2)OC1 (stereo unspecified)		> 100	56.4	> 100	Not Active	
C=CC1=C(C(=O)NCCC)C(c2ccc(Cl)c(Cl)c2)OC1 (stereo unspecified)	> 100	> 100	31.3	> 100		
C=CC1=C(C(=O)Nc2ccc(C)cc2)C(c2ccc(OC)cc2)OC1 (stereo unspecified)	> 100	> 100	> 100	> 100		
C=CC1=C(C(=O)O)C(c2ccc(OC)cc2)OC1 (stereo unspecified)	44.3	> 100	> 100	> 100		
C=CC1=C(C(=O)N2CCN(c3cccc(Cl)c3Cl)CC2)C(c2ccc(OC)cc2)OC1 (stereo unspecified)	4	29.2	4.96	8.86		
C=CC1=C(C(=O)NCc2ccc(C)cc2)C(c2ccc(OC)cc2)OC1 (stereo unspecified)	15.8	31.7	43.1	> 100		
C=CC1=C(C(=O)NCCc2ccc(F)cc2)C(c2ccc(F)cc2)OC1 (stereo unspecified)	> 100	36	29.7	> 100		

Structure (SMILES)	IC50 (HeLa; [2]) [µM]	IC50 (SW480) [µM]	IC50 [1] [µM]	IC50 (A549; [3]) [µM]	IC50 (HeLa; hela)	IC50 (A549; a549)
C=CC1=C(C(=O)NCc2ccc(Cl)cc2)C(c2ccc(F)cc2)OC1 (stereo unspecified)	> 100	> 100	36.9	> 100		
C=CC1=C(C(=O)Nc2ccccc2OC)C(c2ccc(OC)cc2)OC1 (stereo unspecified)	> 100	> 100	> 100	> 100		
C=CC1=C(C(=O)NCc2ccccc2)C(c2ccc(OC)c(OC)c2)OC1 (stereo unspecified)	> 100	> 100	> 100	> 100		
C=CC1=C(C(=O)Nc2ccc(OCC)cc2)C(c2ccc(F)cc2)OC1 (stereo unspecified)	> 100	> 100	61.6			Not Active
C=CC1=C(C(=O)NCc2ccccc2F)C(c2ccc(OC)cc2)OC1 (stereo unspecified)	> 100	> 100	> 100	> 100		
C=CC1=C(C(=O)NC2CCCCC2)C(c2ccc(F)cc2)OC1 (stereo unspecified)	> 100	> 100	40.5	> 100		
C=CC1=C(C(=O)N2CCN(c3cccc(OC)c3)CC2)C(c2ccc(OC)cc2)OC1 (stereo unspecified)	15.3	25	17.9	20.7		
C=CC1=C(C(=O)Nc2ccccc2)C(c2ccc(OC)cc2)OC1 (stereo unspecified)	> 100	> 100	> 100	> 100		
C=CC1=C(C(=O)NCc2ccccc2)C(c2ccc(F)cc2)OC1 (stereo unspecified)	> 100	> 100	67.6	> 100		
C=CC1=C(C(=O)NCCc2ccccc2F)C(c2ccc(OC)cc2)OC1 (stereo unspecified)	37.5	> 100	> 100	> 100		
C=CC1=C(C(=O)NCCCCC)C(c2ccc(F)cc2)OC1 (stereo unspecified)	> 100	> 100	> 100	> 100		
C=CC1=C(C(=O)NCC(C)C)C(c2ccc(OC)cc2)OC1 (stereo unspecified)	> 100	> 100	> 100	> 100		
C=CC1=C(C(=O)Nc2ccccc2OC)C(c2ccc(F)cc2)OC1 (stereo unspecified)	> 100	> 100	52.8	> 100		
C=CC1=C(C(=O)NCCc2ccccc2F)C(c2ccc(F)cc2)OC1 (stereo unspecified)	> 100	> 100	35.1	> 100		
C=CC1=C(C(=O)N2CCN(c3ccccc3Cl)CC2)C(c2ccc(OC)cc2)OC1 (stereo unspecified)	> 100	13.1	> 100	35.3		
C=CC1=C(C(=O)Nc2ccccc2OC)C(c2ccc(Cl)c(Cl)c2)OC1 (stereo unspecified)	> 100	> 100	> 100	> 100		
C=CC1=C(C(=O)NCc2ccccc2F)C(c2ccc(F)cc2)OC1 (stereo unspecified)	> 100	> 100	51.4	> 100		
C=CC1=C(C(=O)NC(C)(C)C)C(c2ccc(Cl)c(Cl)c2)OC1 (stereo unspecified)	> 100	> 100	> 100	> 100		
